Measurements gathered from unrelated publications.
Compare with care: the assays were run in different laboratories.
Tumor necrosis factor receptor superfamily member 9: Tumor necrosis factor receptor superfamily member 9 (Homo sapiens, UniProt Q07011)
IDE: Insulin-degrading enzyme (IDE, Homo sapiens, UniProt P14735)

Cc1cnc(-c2ccc(-c3ccc(NC(=O)Nc4c(F)cc(F)cc4F)cc3F)c3c2C(=O)NC3)[nH]1 — IC50 (TRAF2 and NCK-interacting protein kinase (TNIK, Homo sapiens, UniProt Q9UKE5); enzyme activity; inhibitor): 4.1 nM
CCCC[C@@H]1NC(=O)[C@H](Cc2ccc(O)cc2)NC(=O)[C@@H]2CCCN2C(=O)[C@H](CC(=O)O)NC(=O)[C@H](C)NC(=O)[C@H](Cc2ccccc2)NC(=O)[C@@H]2CSCCC(=O)N3CN(CN(C3)C(=O)CCSC[C@@H](C(=O)N[C@@H](CNC(=O)CCc3cn(CC(=O)N[C@H]4CSCCC(=O)N5CN6CN(C5)C(=O)CCSC[C@H](NC(=O)[C@@H](CC(=O)O)NC(=O)[C@H](Cc5cccc7ccccc57)NC(=O)[C@@H]5CCCN5C4=O)C(=O)N[C@@H](CCSC)C(=O)N[C@@H](CCCCNC(=N)N)C(=O)N[C@@H](CC(=O)O)C(=O)N[C@@H](Cc4c[nH]c5ccccc45)C(=O)N[C@@H](CO)C(=O)N[C@@H]([C@@H](C)O)C(=O)N4CCC[C@H]4C(=O)N4C[C@H](O)C[C@H]4C(=O)N[C@@H](Cc4c[nH]c5ccccc45)C(=O)N[C@H](C(N)=O)CSCCC6=O)nn3)C(N)=O)NC1=O)C(=O)CCSC[C@H](NC(C)=O)C(=O)N[C@@H](CC(C)(C)C)C(=O)N1CCC[C@H]1C(=O)N[C@@H](CCC(=O)O)C(=O)N[C@H](C)C(=O)N1CCC[C@H]1C(=O)N[C@@H](Cc1ccc(O)cc1)C(=O)N2 — Kd (Tumor necrosis factor receptor superfamily member 9; binding; SPR): 3.5 nM
COC(=O)[C@H](Cc1c[nH]cn1)NC(=O)CN(CCCCc1ccccc1)CC(=O)O — IC50 (IDE; enzyme activity; inhibitor; fluorescence): 600 nM
CC/C=C\C/C=C\C/C=C\C/C=C\C/C=C\C/C=C\CCC(=O)O — Kd (Nuclear receptor subfamily 4 group A member 2 (Homo sapiens, UniProt P43354); binding): 30000 nM
COC(=O)[C@H](Cc1c[nH]cn1)NC(=O)CN(CC(=O)O)Cc1ccc(C)cc1 — IC50 (IDE; enzyme activity; inhibitor; fluorescence): 1700 nM
COc1ccc(OC(=O)N(CC(=O)O)Cc2ccc(OCCc3nc(-c4ccccc4)oc3C)cc2)cc1 — EC50 (Peroxisome proliferator-activated receptor alpha (PPARA, Homo sapiens, UniProt Q07869); reporter gene; agonist; luciferase): 6500 nM
O=C(O)CN(CC(=O)N[C@H](CO)Cc1c[nH]cn1)Cc1ccccc1 — IC50 (IDE; enzyme activity; inhibitor; fluorescence): 4100 nM
CCCC[C@@H]1NC(=O)[C@H](Cc2ccc(O)cc2)NC(=O)[C@@H]2CCCN2C(=O)[C@H](CC(=O)O)NC(=O)[C@H](C)NC(=O)[C@H](Cc2ccccc2)NC(=O)[C@@H]2CSCCC(=O)N3CN(CN(C3)C(=O)CCSC[C@@H](C(=O)N[C@@H](C)C(N)=O)NC1=O)C(=O)CCSC[C@H](NC(C)=O)C(=O)N[C@@H](CC(C)(C)C)C(=O)N1CCC[C@H]1C(=O)N[C@@H](CCC(=O)O)C(=O)N[C@H](CCCCNC(=O)CCc1cn(CCOCCOCCOCCOCCOCCC(=O)N[C@H]3CSCCC(=O)N4CN5CN(C4)C(=O)CCSC[C@H](NC(=O)[C@@H](CC(=O)O)NC(=O)[C@H](Cc4cccc6ccccc46)NC(=O)[C@@H]4CCCN4C3=O)C(=O)N[C@@H](CCSC)C(=O)N[C@@H](CCCCNC(=N)N)C(=O)N[C@@H](CC(=O)O)C(=O)N[C@@H](Cc3c[nH]c4ccccc34)C(=O)N[C@@H](CO)C(=O)N[C@@H]([C@@H](C)O)C(=O)N3CCC[C@H]3C(=O)N3C[C@H](O)C[C@H]3C(=O)N[C@@H](Cc3c[nH]c4ccccc34)C(=O)N[C@H](C(N)=O)CSCCC5=O)nn1)C(=O)N1CCC[C@H]1C(=O)N[C@@H](Cc1ccc(O)cc1)C(=O)N2 — Kd (Tumor necrosis factor receptor superfamily member 9; binding; SPR): 3.4 nM
CNC(=O)c1cc2c(Oc3ccc(NC(=O)C4(C(=O)Nc5ccc(F)cc5)CC4)cc3)ccnc2cc1OC — IC50 (Hepatocyte growth factor receptor (MET, Homo sapiens, UniProt P08581); enzyme activity; inhibitor; TR-FRET): 16.1 nM
CC#CC(=O)N1CC[C@@H](n2cc(-c3ccc(Oc4c(F)cccc4F)cc3)c3c(N)n[nH]c(=O)c32)C1 — Kd (Tyrosine-protein kinase JAK3 (JAK3, Homo sapiens, UniProt P52333); binding; competition with immobilised ligand): > 3000 nM
CC(C)C[C@H](NC(=O)[C@H](Cc1ccccc1)NC(=O)[C@H](Cc1ccc(O)cc1)NC(=O)CNC(=O)[C@H](CCCNC(=N)N)NC(=O)[C@H](CO)NC(=O)[C@H](CCC(N)=O)NC(=O)[C@H](CO)NC(=O)[C@H](C)NC(=O)[C@H](Cc1ccccc1)NC(=O)[C@@H]1CCCN1C(=O)[C@H](CO)NC(=O)[C@H](CCC(N)=O)NC(=O)[C@H](Cc1ccccc1)NC(=O)[C@H](CCC(=O)O)NC(=O)[C@H](CCC(=O)O)NC(=O)[C@H](CC(=O)O)NC(=O)[C@@H](NC(=O)[C@H](CCCNC(=N)N)NC(=O)[C@@H](N)Cc1ccccc1)C(C)C)C(=O)N[C@@H](Cc1ccccc1)C(=O)N[C@@H](CCCNC(=N)N)C(=O)N1CCC[C@H]1C(=O)N[C@@H](CCCNC(=N)N)C(=O)N[C@@H](CC(N)=O)C(N)=O — EC50 (Neuromedin-U receptor 2 (NMUR2, Homo sapiens, UniProt Q9GZQ4); inositol phosphate; agonist): 0.166 nM
